Measurements from ChEMBL document CHEMBL2434871, “Discovery of a potent dual EGFR/HER-2 inhibitor L-2 (selatinib) for the treatment of cancer” (Eur J Med Chem, 2013).
pIC50: −log10 of the molar value.

How the values were obtained:
Rattus norvegicus [1] = assay: Elimination half life in Wistar rat at 100 mg/kg, po assessed as lapatinib; assay type: ADME, organism-based; set-up: dose 100 mg/kg, route oral; settings: in vivo
In short: (§1)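 Male Wistar rats (220 ± 10 g), n = 4 per group, given the tosylate salt orally by gavage at 100 mg/kg, suspended in 0.5% sodium carboxymethylcellulose. Blood was sampled at 0.25 to 24 h. Parent compound and the lapatinib metabolite were extracted by C18 solid-phase extraction and analysed by LC/MSn.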

[2] = Elimination half life in Wistar rat at 100 mg/kg, po; assay type: ADME, organism-based; set-up: dose 100 mg/kg, route oral; settings: in vivo, read-out: beta t1/2 (converted); in short: as §1
Rattus norvegicus [3] = assay: Mean residence time in Wistar rat at 100 mg/kg, po assessed as lapatinib; assay type: ADME, organism-based; set-up: dose 100 mg/kg, route oral; settings: in vivo; in short: as §1
[4] = Mean residence time in Wistar rat at 100 mg/kg, po; assay type: ADME, organism-based; set-up: dose 100 mg/kg, route oral; settings: in vivo; in short: as §1
Rattus norvegicus [5] = assay: AUC (0 to infinity) in Wistar rat at 100 mg/kg, po assessed as lapatinib; assay type: ADME, organism-based, Plasma; set-up: time infinity, dose 100 mg/kg, route oral; settings: in vivo; in short: as §1
[6] = AUC (0 to infinity) in Wistar rat at 100 mg/kg, po; assay type: ADME, organism-based; set-up: time infinity, dose 100 mg/kg, route oral; settings: plasma; in short: as §1
Rattus norvegicus [7] = assay: AUC (0 to t) in Wistar rat at 100 mg/kg, po assessed as lapatinib; assay type: ADME, organism-based, Plasma; set-up: dose 100 mg/kg, route oral; settings: in vivo; in short: as §1
[8] = AUC (0 to t) in Wistar rat at 100 mg/kg, po; assay type: ADME, organism-based; set-up: dose 100 mg/kg, route oral; settings: plasma; in short: as §1
Rattus norvegicus [9] = assay: Cmax in Wistar rat at 100 mg/kg, po assessed as lapatinib; assay type: ADME, organism-based; set-up: dose 100 mg/kg, route oral; settings: in vivo; in short: as §1
[10] = Cmax in Wistar rat at 100 mg/kg, po; assay type: ADME, organism-based; set-up: dose 100 mg/kg, route oral; settings: in vivo; in short: as §1
Rattus norvegicus [11] = assay: Tmax in Wistar rat at 100 mg/kg, po assessed as lapatinib; assay type: ADME, organism-based; set-up: dose 100 mg/kg, route oral; settings: in vivo; in short: as §1
[12] = Tmax in Wistar rat at 100 mg/kg, po; assay type: ADME, organism-based; set-up: dose 100 mg/kg, route oral; settings: in vivo; in short: as §1
NCI-N87 [13] = assay: Antitumor activity against human NCI-N87 cells xenografted in BALB/c athymic mouse assessed as tumor regression at 200 mg/kg, po qd after 28 days relative to vehicle-treated control; assay type: functional; settings: NCI-N87, 672 h, read-out: TGI
In short: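 Female BALB/c athymic mice, 4–6 weeks old, received 2 × 10⁶ NCI-N87 or SK-OV-3 cells s.c. in the right flank. At a tumor volume of 100–300 mm³ they were randomized (control n = 10, treated n = 6). Tosylate salt was given at 200 mg/kg qd by oral gavage, and controls received vehicle. Tumor volume was taken as length × width²/2 by caliper. Inhibition = (1 − T/C) × 100% on mean relative tumor volume (RTV). Two-tailed t test.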

Mus musculus [14] = assay: Toxicity in BALB/c athymic mouse xenografted with human SKOV3 cells assessed as bloody stool at 200 mg/kg, po qd after 4 days; assay type: organism-based, SK-OV-3; set-up: dose 200 mg/kg, route oral; settings: in vivo, 96 h
Mus musculus [15] = assay: Toxicity in BALB/c athymic mouse xenografted with human NCI-N87 cells assessed as bloody stool at 200 mg/kg, po qd after 4 days; assay type: organism-based; set-up: dose 200 mg/kg, route oral; settings: in vivo, 96 h
Mus musculus [16] = assay: Toxicity in BALB/c athymic mouse xenografted with human SKOV3 cells assessed as hematuria at 200 mg/kg, po qd after 4 days; assay type: organism-based, SK-OV-3; set-up: dose 200 mg/kg, route oral; settings: in vivo, 96 h
Mus musculus [17] = assay: Toxicity in BALB/c athymic mouse xenografted with human NCI-N87 cells assessed as hematuria at 200 mg/kg, po qd after 4 days; assay type: organism-based; set-up: dose 200 mg/kg, route oral; settings: in vivo, 96 h
Mus musculus [18] = assay: Toxicity in BALB/c athymic mouse xenografted with human SKOV3 cells assessed as weight loss at 200 mg/kg, po qd after 4 days; assay type: organism-based, SK-OV-3; set-up: dose 200 mg/kg, route oral; settings: in vivo, 96 h
Mus musculus [19] = assay: Toxicity in BALB/c athymic mouse xenografted with human NCI-N87 cells assessed as weight loss at 200 mg/kg, po qd after 4 days; assay type: organism-based; set-up: dose 200 mg/kg, route oral; settings: in vivo, 96 h
BT-474 = assay: Cytotoxicity against human BT474 cells after 72 hrs by SRB assay; assay type: functional, cell-based; settings: BT-474, 72 h
NCI-N87 [20] = assay: Cytotoxicity against human NCI-N87 cells after 72 hrs by SRB assay; assay type: functional, cell-based; settings: NCI-N87, 72 h
[21] = biological target: Receptor tyrosine-protein kinase erbB-2 (Homo sapiens, UniProt P04626); assay: Inhibition of HER-2 (unknown origin) using poly-(Glu4-Tyr) as substrate after 1 hr by ELISA-based spectrophotometry
Receptor tyrosine-protein kinase erbB-2, sequence (P04626 whole entry): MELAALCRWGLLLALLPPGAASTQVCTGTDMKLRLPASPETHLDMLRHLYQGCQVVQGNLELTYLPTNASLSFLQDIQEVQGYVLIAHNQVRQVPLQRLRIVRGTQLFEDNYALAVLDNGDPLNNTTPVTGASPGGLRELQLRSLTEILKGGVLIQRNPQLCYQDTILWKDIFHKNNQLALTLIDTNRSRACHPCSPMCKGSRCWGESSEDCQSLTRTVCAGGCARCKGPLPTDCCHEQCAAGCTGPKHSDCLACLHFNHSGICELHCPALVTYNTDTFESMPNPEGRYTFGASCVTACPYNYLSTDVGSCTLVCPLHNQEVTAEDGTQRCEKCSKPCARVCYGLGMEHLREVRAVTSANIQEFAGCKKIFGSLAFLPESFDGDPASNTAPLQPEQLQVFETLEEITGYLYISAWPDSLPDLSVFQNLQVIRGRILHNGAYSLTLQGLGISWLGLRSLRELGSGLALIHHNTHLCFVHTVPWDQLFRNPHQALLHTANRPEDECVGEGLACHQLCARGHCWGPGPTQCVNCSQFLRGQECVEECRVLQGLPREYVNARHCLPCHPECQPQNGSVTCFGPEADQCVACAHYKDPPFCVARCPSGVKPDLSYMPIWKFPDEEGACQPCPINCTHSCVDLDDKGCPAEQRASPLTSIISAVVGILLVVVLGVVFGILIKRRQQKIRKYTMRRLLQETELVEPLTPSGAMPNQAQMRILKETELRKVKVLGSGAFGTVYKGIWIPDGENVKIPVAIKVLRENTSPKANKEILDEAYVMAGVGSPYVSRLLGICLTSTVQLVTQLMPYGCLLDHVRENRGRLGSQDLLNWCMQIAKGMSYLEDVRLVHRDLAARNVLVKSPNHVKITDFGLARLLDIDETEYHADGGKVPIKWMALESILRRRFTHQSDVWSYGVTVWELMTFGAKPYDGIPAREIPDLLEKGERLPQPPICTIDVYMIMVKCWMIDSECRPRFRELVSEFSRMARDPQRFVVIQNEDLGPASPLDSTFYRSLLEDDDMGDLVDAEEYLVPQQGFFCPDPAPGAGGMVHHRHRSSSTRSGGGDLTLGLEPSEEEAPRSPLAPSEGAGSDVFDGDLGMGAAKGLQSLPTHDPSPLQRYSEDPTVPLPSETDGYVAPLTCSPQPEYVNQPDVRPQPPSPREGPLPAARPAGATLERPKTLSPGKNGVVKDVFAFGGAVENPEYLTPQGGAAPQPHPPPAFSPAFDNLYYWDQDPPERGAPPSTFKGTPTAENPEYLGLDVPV
In short: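 ELISA on plates pre-coated with poly(Glu,Tyr 4:1) substrate. Serially diluted compounds plus ATP were added in 50 mM HEPES pH 7.4 containing 20 mM MgCl₂, 0.2 mM MnCl₂, 0.1 mM Na₃VO₄ and 1 mM DTT. Phosphotyrosine was detected with anti-phosphotyrosine antibody PY99 (1:500), then HRP anti-mouse IgG, then o-phenylenediamine/H₂O₂ at pH 5.5.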

[22] = biological target: Epidermal growth factor receptor (Homo sapiens, UniProt P00533); assay: Inhibition of EGFR (unknown origin) using poly-(Glu4-Tyr) as substrate after 1 hr by ELISA-based spectrophotometry
Epidermal growth factor receptor, sequence (P00533 whole entry): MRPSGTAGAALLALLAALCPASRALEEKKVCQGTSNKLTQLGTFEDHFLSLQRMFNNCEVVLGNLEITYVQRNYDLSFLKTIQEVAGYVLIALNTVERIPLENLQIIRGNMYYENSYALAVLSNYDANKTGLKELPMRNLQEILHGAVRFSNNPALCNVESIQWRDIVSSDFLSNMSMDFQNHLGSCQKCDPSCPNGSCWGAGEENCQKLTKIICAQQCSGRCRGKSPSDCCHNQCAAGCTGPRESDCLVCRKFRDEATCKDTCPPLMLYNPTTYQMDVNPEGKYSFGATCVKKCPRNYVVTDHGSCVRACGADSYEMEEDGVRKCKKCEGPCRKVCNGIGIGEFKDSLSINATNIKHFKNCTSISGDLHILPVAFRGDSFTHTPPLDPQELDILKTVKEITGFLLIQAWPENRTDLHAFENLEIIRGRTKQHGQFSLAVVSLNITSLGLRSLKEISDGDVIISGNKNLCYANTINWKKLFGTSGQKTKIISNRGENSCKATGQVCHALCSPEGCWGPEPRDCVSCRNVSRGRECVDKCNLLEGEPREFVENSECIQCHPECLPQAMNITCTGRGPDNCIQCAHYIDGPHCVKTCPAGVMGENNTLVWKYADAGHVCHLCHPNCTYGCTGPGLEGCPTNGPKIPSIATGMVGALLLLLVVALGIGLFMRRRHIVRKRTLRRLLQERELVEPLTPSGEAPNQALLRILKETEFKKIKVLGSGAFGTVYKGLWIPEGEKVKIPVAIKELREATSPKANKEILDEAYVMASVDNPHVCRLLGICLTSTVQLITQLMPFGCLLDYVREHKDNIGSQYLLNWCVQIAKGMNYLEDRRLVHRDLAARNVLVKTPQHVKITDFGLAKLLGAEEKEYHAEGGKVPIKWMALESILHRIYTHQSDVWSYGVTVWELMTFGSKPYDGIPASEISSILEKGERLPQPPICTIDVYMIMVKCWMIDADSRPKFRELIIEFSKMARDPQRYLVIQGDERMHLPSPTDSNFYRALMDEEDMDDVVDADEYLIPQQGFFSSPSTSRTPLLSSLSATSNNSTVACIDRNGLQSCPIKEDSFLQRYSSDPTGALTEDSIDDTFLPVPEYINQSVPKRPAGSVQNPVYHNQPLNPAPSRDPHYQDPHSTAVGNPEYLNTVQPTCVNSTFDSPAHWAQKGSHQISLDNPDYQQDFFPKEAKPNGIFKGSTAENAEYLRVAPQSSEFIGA

[23] = Aqueous solubility of the compound at 25 degC by shake-flask method; assay type: physicochemical; settings: unbuffered water
SK-OV-3 = assay: Antitumor activity against human SKOV3 cells xenografted in BALB/c athymic mouse assessed as tumor regression at 200 mg/kg, po qd after 21 days relative to vehicle-treated control; settings: SK-OV-3, po, 504 h, read-out: TGI

CSCCNCc1ccc(-c2ccc3ncnc(Nc4ccc(OCc5cccc(F)c5)c(Cl)c4)c3c2)o1.Cc1ccc(S(=O)(=O)O)cc1
beta t1/2 (Rattus norvegicus [1]): 4.18 h
half-life [2]: 4.43 h
MRT (Rattus norvegicus [3]): 8.34 h
MRT [4]: 8.19 h
AUC (Rattus norvegicus [5]): 2058 ng·h/mL
AUC(0-inf) [6]: 8130 ng·h/mL
AUCt (Rattus norvegicus [7]): 1994 ng·h/mL
AUC(0-t) [8]: 7890 ng·h/mL
Cmax (Rattus norvegicus [9]): 242 ng/mL
Cmax [10]: 854 ng/mL
Tmax (Rattus norvegicus [11]): 3 h
Tmax [12]: 3 h
inhibition in vivo at 200 mg/kg (NCI-N87 [13]): 84.7%
Activity (Mus musculus [14]): Non-toxic
Activity (Mus musculus [15]): Non-toxic
Activity (Mus musculus [16]): Non-toxic
Activity (Mus musculus [17]): Non-toxic
Activity (Mus musculus [18]): Non-toxic
Activity (Mus musculus [19]): Non-toxic
pIC50 (BT-474): 7.45
pIC50 (NCI-N87 [20]): 7.33
pIC50 [21]: 7.74
pIC50 [22]: 7.60
solubility [23]: 3 µg/mL
inhibition in vivo at 200 mg/kg (SK-OV-3): 74.6%

C[S+]([O-])CCNCc1ccc(-c2ccc3ncnc(Nc4ccc(OCc5cccc(F)c5)c(Cl)c4)c3c2)o1.Cc1ccc(S(=O)(=O)O)cc1 (configuration not stated)
beta t1/2 (Rattus norvegicus [1]): 2.64 h
half-life [2]: 2.32 h
MRT (Rattus norvegicus [3]): 5.88 h
MRT [4]: 5.38 h
AUC (Rattus norvegicus [5]): 4309 ng·h/mL
AUC(0-inf) [6]: 53200 ng·h/mL
AUCt (Rattus norvegicus [7]): 4295 ng·h/mL
AUC(0-t) [8]: 50300 ng·h/mL
Cmax (Rattus norvegicus [9]): 645 ng/mL
Cmax [10]: 8880 ng/mL
Tmax (Rattus norvegicus [11]): 4.5 h
Tmax [12]: 3.5 h

CS(=O)(=O)NCCNCc1ccc(-c2ccc3ncnc(Nc4ccc(OCc5cccc(F)c5)c(Cl)c4)c3c2)o1
pIC50 [21]: 7.80
pIC50 [22]: 7.73

NS(=O)(=O)CCNCc1ccc(-c2ccc3ncnc(Nc4ccc(OCc5cccc(F)c5)c(Cl)c4)c3c2)o1
pIC50 [21]: 8.41

Cc1ccc(S(=O)(=O)O)cc1.O=S(=O)(CCNCc1ccc(-c2ccc3ncnc(Nc4ccc(OCc5cccc(F)c5)c(Cl)c4)c3c2)o1)CC(F)(F)F
inhibition in vivo at 200 mg/kg (NCI-N87 [13]): 46.9%
Activity (Mus musculus [14]): Non-toxic
Activity (Mus musculus [15]): Non-toxic
Activity (Mus musculus [16]): Non-toxic
Activity (Mus musculus [17]): Non-toxic
Activity (Mus musculus [18]): Non-toxic
Activity (Mus musculus [19]): Non-toxic
pIC50 (BT-474): 7.58
pIC50 (NCI-N87 [20]): 7.29
pIC50 [21]: 8.07
pIC50 [22]: 7.68
solubility [23]: 16.7 µg/mL
inhibition in vivo at 200 mg/kg (SK-OV-3): 45.2%

Fc1cccc(COc2ccc(Nc3ncnc4ccc(-c5ccc(CN6CCOCC6)o5)cc34)cc2Cl)c1
pIC50 (BT-474): 7.07
pIC50 (NCI-N87 [20]): 7.20
pIC50 [21]: 7.88
pIC50 [22]: 7.59
